# Assay outcomes: PubChem, several laboratories
# STAT1 blocker: inhibitors of IFN-gamma induced STAT1 signaling. NIH 3T3 STAT1-luciferase reporter, luminescence. inhibition, % at 5.5 µM. 200,000 tested, 0.35% active. AID 920;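 active means inhibition above a set limit, the mean inhibition across all tested compounds plus 3 SD, cut at about 34% in these data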;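 further: 0% = IFN-gamma with DMSO and 100% = IFN-gamma with 300 µM nifuroxazide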
# APP 5'UTR act: activates APP 5'UTR luciferase reporter; 190,000 tested, 1% active; SH-SY5Y APP 5'UTR luciferase reporter, luminescence; zero percent = DMSO vehicle wells; activation, % at 2 µM; AID 1276;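 active means activation above a set limit, based on mean plus 3 SD of controls, cut at about 140% in these data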
# STAT1 act-1: increases IFN-gamma driven STAT1 reporter signal; 200,000 tested, 2.6% active; AID 932; NIH 3T3 STAT1-luciferase reporter, luminescence; 100% = IFN-gamma alone, no compound; activation (% of control), % at 5.5 µM;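 active means activation above the screen-wide mean activation plus 3 SD, cut at about 130% in these data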;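 further: raw ratio to IFN-gamma control signal so 100% means no change and 0% no light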
# STAT3 inh: reduces IL-6 driven STAT3 reporter signal; U3A cells, IL-6 STAT3-luciferase reporter, luminescence; host cell line lacks STAT1; 190,000 tested, 0.89% active; AID 862; inhibition, % at 5.5 µM;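 active means inhibition above the mean inhibition across all screened compounds plus 3 SD, cut at about 44% in these data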;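 further: 0% = DMSO only wells and 100% = 100 µM nifuroxazide control wells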
# NF-kB neuron act: raises NF-kB expression in human neuronal cells | fold change at 12.5 µM | 190,000 tested, 1.6% active | AID 1239 | NF-kB reporter expression; active compounds read high; in the data active means fold change above about 3.3
# STAT3 act-1: increases IL-6 driven STAT3 reporter signal; 190,000 tested, 0.91% active; U3A cells, IL-6 STAT3-luciferase reporter, luminescence; 100% = signal with IL-6 EC80 alone; activation (% of control), % at 5.6 µM; AID 871;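 active means activation above the screen-wide mean of compound activation plus 3 SD, cut at about 130% in these data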;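 further: 0% = background luminescence of wells with medium and substrate only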
#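 system = STAT3-luciferase reporter U3A cells | reagent = IL-6 stimulus at 33 ng/mL final | timing = 1 h compound pre-exposure, 6 h IL-6 stimulation, 37 °C | measured by = luminescence | evaluation = % activation versus median of IL-6-stimulated wells | control set = IL-6-only wells as 100% reference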
# STAT3 act-2: confirmation of STAT3 signaling activators; U3A STAT3-luciferase reporter, IL-6 potentiation, luminescence; U3A cells lack STAT1; 100 means same as IL-6 alone; 1,200 tested, 64% active; potentiation (% of control), % at 5.7 µM; shares compounds with STAT3 act-1;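 active means percent activation of the STAT3 luciferase reporter above a set limit taken from the earlier primary screen, cut at about 130% in these data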;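 further: 0% = background signal of medium plus substrate and 100% = median of IL-6 with DMSO wells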
# NFkB act STAT3ct: counter-screen for STAT3 activators: NF-kappaB activation. AID 1309. 1,200 tested, 11% active. shares compounds with STAT3 act-1. human cells, NF-kappaB reporter activation. activation (% of control), % at 5.7 µM; in the data active means activation above about 120%;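 further: reporter induced by TNF-alpha stimulation; 100% = median of stimulated DMSO wells and 0% = no signal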
# STAT1 act-2: STAT1 activation in STAT3 activator counter-screen; shares compounds with STAT3 act-1; activation (% of control), % at 5.7 µM; 1,200 tested, 13% active; NIH 3T3 STAT1-luciferase reporter, IFN-gamma, luminescence;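 active means activation above the solvent-only control well mean plus 3 SD, set per screening run, cut at about 120% in these data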;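 further: 100% = IFN-gamma with DMSO median signal so 100% means no change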
# The depositor's hits bear a star; i = inactive; x = no result given. Only some compounds are listed: those with a hit (about 4.9% of all), similar ones and a draw of the others.
SMILES,STAT1 blocker,APP 5'UTR act,STAT1 act-1,STAT3 inh,NF-kB neuron act,STAT3 act-1,STAT3 act-2,NFkB act STAT3ct,STAT1 act-2
CCOC(=O)CCCNC(=O)CSc1nc2ccc(OCC)cc2[nH]1,-4,-3,104,1,1.1,101,x,x,x
CC(=O)Nc1c(Cl)n(C(C)=O)c2ccccc12,10,12,91,-91,1.1,175*,159*,103,94
Cc1cc(NC(=O)C23CC4CC(C2)CC(n2cnc([N+](=O)[O-])n2)(C4)C3)no1,-2,8,102,0,1.2,102,x,x,x
COc1ccc(Cl)cc1NC(=O)c1[nH]nc(OC)c1[N+](=O)[O-],5,-1,93,-35,0.83,144*,140*,96,95
CC1=CCC2C(=O)N(c3ccccc3OC(=O)c3ccccc3F)C(=O)C2C1 (stereo unspecified),4,-1,97,-9,1.1,106,x,x,x
O=C(CSc1nc(C2CCCCC2)nc2ccccc12)N1CCCC1,5,13,93,2,1,101,x,x,x
O=C(Nc1ccc(S(=O)(=O)Nc2nccs2)cc1)/C(=C/c1ccccc1Cl)NC(=O)c1ccccc1,0,25,100,28,1.2,78,x,x,x
C=CCN=C1SC(C)(C)C(=O)N1S(=O)(=O)c1ccc(C)cc1,11,2,88,-1,1.4,111,x,x,x
CS(=O)(=O)N1CCC(C(=O)N2CCN(C(c3ccccc3)c3ccccc3)CC2)CC1,2,-9,96,2,1.1,105,x,x,x
COc1ccc(N(C(C)=O)c2nc(C)cc(C)c2C#N)c(OC)c1,0,-17,100,-60,1.1,154*,157*,103,100
CCCCCCC(=O)Nc1nc(C)c(-c2csc(Nc3ccc(Cl)cc3)n2)s1,20,10,81,-35,1,136*,126,108,94
O=C(CN1CCC(NC(=O)c2ccco2)CC1)Nc1ccccc1[N+](=O)[O-],6,4,92,-40,0.91,138*,144*,104,92
O=C(O)c1sccc1SCc1ccc(Cl)cc1Cl,0,-3,100,-39,1,137*,116,103,91
Cc1ccc2nc(-c3ccc(NC(=S)NCCC(C)C)cc3)sc2c1,-30,134,127,18,x,90,x,x,x
CCOC(=O)c1[nH]c2ccccc2c1NC(=O)c1ccc(S(=O)(=O)N(C)C)cc1,1,0,99,-15,1.4,112,x,x,x
CCc1cc(CN2CCOCC2)c(NC(=O)c2ccccc2)s1,-5,13,104,-46,1.3,139*,143*,107,110
COc1cc(OC)nc(NC(=O)COC(=O)c2cccc(Cl)c2)n1,4,-12,97,-11,0.95,108,x,x,x
Cc1ccn(C(=O)c2ccc(NC(=O)CC(C)C)cc2)n1,2,0,95,-2,0.94,106,x,x,x
Cc1cccc2sc(NC(=O)CSc3nc4ccccc4o3)nc12,9,x,93,-44,1.3,136*,115,102,94
O=C(CCNC(=O)c1ccco1)Nc1ccccc1N1CCOCC1,-7,6,105,1,0.92,107,x,x,x
CC(=O)Nc1ccc(S(=O)(=O)N2CC3(C)CC2CC(C)(C)C3)cc1 (stereo unspecified),6,-12,94,-30,0.98,137*,94,108,101
Oc1ccc2ccccc2c1CNc1cnc2ccccc2c1,3,x,97,-58,1.1,146*,133*,99,104
c1ccc(C2=Nc3ccccc3SC2c2nc3ccccc3[nH]2)cc1 (stereo unspecified),-31,110,128,-60,6.7*,158*,147*,130*,152*
C/C(=C/C(=O)Nc1cccc(F)c1)N1CCCC1,3,7,95,0,2,102,x,x,x
CCN(CC)CCCNC(CC(=O)Nc1cccc([N+](=O)[O-])c1)C(=O)O (stereo unspecified),-2,-1,104,-6,1.1,103,x,x,x
SMILES,STAT1 blocker,APP 5'UTR act,STAT1 act-1,STAT3 inh,NF-kB neuron act,STAT3 act-1,STAT3 act-2,NFkB act STAT3ct,STAT1 act-2
CC(C)(C)n1nc2c(c1NC(=O)c1ccc(S(=O)(=O)N3CCCC3)cc1)CSC2,9,-3,92,-63,0.91,152*,145*,108,95
COc1ccccc1C(=O)NNC1=C(C(=O)C(F)(F)F)CCC1,-4,11,104,-63,0.44,150*,128,106,102
Cc1noc(N)c1C1(O)C(=O)N(C(C)C)c2ccccc21 (stereo unspecified),11,-1,89,4,1.2,98,x,x,x
c1ccc(CCCNc2ncnc3nc[nH]c23)cc1,1,-3,97,11,1.1,90,x,x,x
CC(/C=N/NC(=O)c1c(Br)cnn1C)=C\c1ccccc1,-22,-1,120,-3,1.6,103,x,x,x
CC(=O)Nc1ccc(S(=O)(=O)Nc2nc3ccccc3nc2Nc2ccc3ccccc3c2)cc1,2,4,98,-56,1.2,152*,152*,117,113
CCCc1cc(=O)[nH]c(SCC(=O)c2c[nH]c3ccccc23)n1,9,14,92,-36,1.2,143*,123,102,104
COC(=O)c1sccc1NC(=O)c1ccc(C)s1,-3,10,102,-64,1.4,158*,128,96,98
COc1cccc2cc(C(=O)NCc3ccco3)c(=Nc3ccc(C(=O)O)cc3)oc12,5,9,96,2,0.73,96,x,x,x
COc1ccccc1N(C(C)=O)c1nc(C)cc(C)c1C#N,12,-9,89,-75,1.3,165*,152*,101,100
CN1C/C(=C\c2ccc(N3CCOCC3)cc2)C(=O)/C(=C/c2ccc(N3CCOCC3)cc2)C1,-1,4,101,-4,1.1,108,x,x,x
O=C(Cc1ccccc1)c1nc2ccccc2s1,-9,30,108,-36,1.5,143*,164*,128*,128*
COc1ccc(CCNc2cc(N3CCN(C(=O)c4ccc(C)cc4)CC3)ccc2[N+](=O)[O-])cc1OC,8,7,95,8,1.5,92,x,x,x
Cc1nc(NC(=O)CC(C)C)sc1-c1csc(Nc2ccc(Cl)cc2)n1,6,14,95,-51,0.91,141*,120,100,99
